For five molecules, MIC results are on record in ChEMBL document CHEMBL4033721, “Design, synthesis and evaluation of indole-2-carboxamides with pan anti-mycobacterial activity” (Bioorg Med Chem, 2017).

≈ marks a conversion by molar mass, not a printed value. Some results are limits rather than exact numbers.

The test system of one assay is Mycobacterium avium-intracellulare. The assay is described as follows: Antimycobacterial activity against Mycobacterium avium-intracellulare isolate 1956 after 8 days by resazurin microtiter based colorimetric assay. The format is functional. The note with it: isolate 1956, 192 h. The gist of the method:
(§1)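 Resazurin microtiter plate MIC, read by visual scan for growth, in Mueller Hinton II broth. Strains include clinical isolates of M. abscessus complex, M. chelonae, M. avium, M. intracellulare, M. xenopi, P. aeruginosa PAO-1 and S. aureus ATCC 25923.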
(In general: Resazurin is reduced to fluorescent resorufin, in cell work by metabolically active cells.)
For `Cc1cc(C)c2cc(C(=O)NC34CC5CC(CC(C5)C3)C4)[nH]c2c1`, the MIC – broadly, the lowest concentration that inhibits growth of the organism – was greater than 32 µg/mL.

Take `Cc1cc(C)c2cc(C(=O)NC3C4CC5CC(C4)CC3C5)[nH]c2c1` (stereo not given): the MIC is greater than 32 µg/mL.

Molecule `Cc1cc(C)c2cc(C(=O)NC3CCCC3)[nH]c2c1` returned an MIC greater than 32 µg/mL.

In turn, `CC1CCC(NC(=O)c2cc3ccccc3[nH]2)CC1` (mixture of isomers) displayed an MIC greater than 32 µg/mL.

`O=C(NC1C2CC3CC(C2)CC1C3)c1cc2ccccc2[nH]1` (stereo not given) displayed a minimal inhibitory concentration (MIC) greater than 32 µg/mL.

In another assay the test system is Mycobacterium tuberculosis. In words: Antimycobacterial activity against Mycobacterium tuberculosis H37Rv MC2-6206 after 8 days by resazurin microtiter based colorimetric assay. The assay is classed as functional. The note with it: H37Rv MC2-6206, 192 h. In short, it runs like this:
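MIC was measured by resazurin microtiter colorimetric assay with visual growth scoring. Medium was 7H9-ADC–0.05% tyloxapol with 0.2% casaminoacids, 48 µg/ml pantothenate and 50 µg/ml L-leucine.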
Take `Cc1cc(C)c2cc(C(=O)NC34CC5CC(CC(C5)C3)C4)[nH]c2c1`: the MIC is 0.0195 µg/mL (≈ 0.0605 µM).

The molecule `Cc1cc(C)c2cc(C(=O)NC3C4CC5CC(C4)CC3C5)[nH]c2c1` (stereo not given) had a minimal inhibitory concentration (MIC) of 0.04 µg/mL (≈ 0.124 µM).

Regarding `Cc1cc(C)c2cc(C(=O)NC3CCCC3)[nH]c2c1`, the MIC is 2.5 µg/mL (≈ 9.75 µM).

As for `CC1CCC(NC(=O)c2cc3ccccc3[nH]2)CC1` (mixture of isomers), the minimal inhibitory concentration (MIC) was found to be 5 µg/mL.

Turning to `O=C(NC1C2CC3CC(C2)CC1C3)c1cc2ccccc2[nH]1` (stereo not given), it took 0.39 µg/mL (≈ 1.32 µM) to inhibit growth (MIC).

System in the next assay: not listed separately
In words: Antimycobacterial activity against Mycobacterium bolletii ATCC 14472 after 8 days by resazurin microtiter based colorimetric assay. The assay is classed as functional. To be noted: Mycobacteroides abscessus, ATCC 14472, 192 h. In short, it runs like this: as §1
In turn, `Cc1cc(C)c2cc(C(=O)NC34CC5CC(CC(C5)C3)C4)[nH]c2c1` came in with a minimal inhibitory concentration (MIC) greater than 32 µg/mL.

Take `Cc1cc(C)c2cc(C(=O)NC3C4CC5CC(C4)CC3C5)[nH]c2c1` (stereo not given): the MIC was greater than 32 µg/mL.

In turn, `Cc1cc(C)c2cc(C(=O)NC3CCCC3)[nH]c2c1` gave a minimum inhibitory concentration (MIC) of 2 µg/mL (≈ 7.8 µM).

Take `CC1CCC(NC(=O)c2cc3ccccc3[nH]2)CC1` (mixture of isomers): the minimal inhibitory concentration (MIC) was found to be 16 µg/mL.

`O=C(NC1C2CC3CC(C2)CC1C3)c1cc2ccccc2[nH]1` (stereo not given) showed a minimal inhibitory concentration (MIC) of 32 µg/mL (≈ 109 µM).

The subject of the next assay is Mycobacteroides abscessus. The assay is described as follows: Antimycobacterial activity against Mycobacterium abscessus ATCC 19977 after 8 days by resazurin microtiter based colorimetric assay. The note with it: ATCC 19977, 192 h. The format is functional. The gist of the method:
as §1
For `Cc1cc(C)c2cc(C(=O)NC34CC5CC(CC(C5)C3)C4)[nH]c2c1`, the minimum inhibitory concentration (MIC) is greater than 32 µg/mL.

Molecule `Cc1cc(C)c2cc(C(=O)NC3C4CC5CC(C4)CC3C5)[nH]c2c1` (stereo not given) displayed an MIC greater than 32 µg/mL.

`Cc1cc(C)c2cc(C(=O)NC3CCCC3)[nH]c2c1` came in with an MIC of 4 µg/mL (≈ 15.6 µM).

For the molecule `CC1CCC(NC(=O)c2cc3ccccc3[nH]2)CC1` (mixture of isomers), the minimum inhibitory concentration (MIC) is greater than 32 µg/mL.

With `O=C(NC1C2CC3CC(C2)CC1C3)c1cc2ccccc2[nH]1` (stereo not given), the minimal inhibitory concentration (MIC) was greater than 32 µg/mL.

System in the next assay: not listed separately
In words: Antimycobacterial activity against Mycobacterium massiliense isolate CIP108297 after 8 days by resazurin microtiter based colorimetric assay. The format is functional, Mycobacterium abscessus subsp. massiliense. To be noted: Mycobacteroides abscessus, isolate CIP108297, 192 h. In short, it runs like this:
as §1
The molecule `Cc1cc(C)c2cc(C(=O)NC34CC5CC(CC(C5)C3)C4)[nH]c2c1` showed a minimal inhibitory concentration (MIC) greater than 32 µg/mL.

In turn, `Cc1cc(C)c2cc(C(=O)NC3C4CC5CC(C4)CC3C5)[nH]c2c1` (stereo not given) gave a minimal inhibitory concentration (MIC) greater than 32 µg/mL.

`Cc1cc(C)c2cc(C(=O)NC3CCCC3)[nH]c2c1` yielded an MIC of 8 µg/mL (≈ 31.2 µM).

Regarding `CC1CCC(NC(=O)c2cc3ccccc3[nH]2)CC1` (mixture of isomers), inhibition of growth (MIC) required 16 µg/mL.

As for `O=C(NC1C2CC3CC(C2)CC1C3)c1cc2ccccc2[nH]1` (stereo not given), the MIC is greater than 32 µg/mL.

In a further assay the test system is Mycobacteroides chelonae. In words: Antimycobacterial activity against Mycobacterium chelonae ATCC 35752 after 8 days by resazurin microtiter based colorimetric assay. The format is functional. The note with it: ATCC 35752, 192 h. The gist of the method: as §1
The molecule `Cc1cc(C)c2cc(C(=O)NC34CC5CC(CC(C5)C3)C4)[nH]c2c1` showed a minimal inhibitory concentration (MIC) greater than 32 µg/mL.

`Cc1cc(C)c2cc(C(=O)NC3C4CC5CC(C4)CC3C5)[nH]c2c1` (stereo not given) registered an MIC greater than 32 µg/mL.

The molecule `Cc1cc(C)c2cc(C(=O)NC3CCCC3)[nH]c2c1` returned an MIC of 2 µg/mL (≈ 7.8 µM).

The molecule `CC1CCC(NC(=O)c2cc3ccccc3[nH]2)CC1` (mixture of isomers) yielded an MIC of 16 µg/mL.

In turn, `O=C(NC1C2CC3CC(C2)CC1C3)c1cc2ccccc2[nH]1` (stereo not given) returned a minimum inhibitory concentration (MIC) greater than 32 µg/mL.

System in the next assay: not listed separately
In words: Antimycobacterial activity against Mycobacterium massiliense isolate CRM0019 after 8 days by resazurin microtiter based colorimetric assay. The assay is classed as functional, Mycobacterium abscessus subsp. massiliense. To be noted: Mycobacteroides abscessus, isolate CRM0019, 192 h. The gist of the method: as §1
With `Cc1cc(C)c2cc(C(=O)NC34CC5CC(CC(C5)C3)C4)[nH]c2c1`, the MIC is greater than 32 µg/mL.

Molecule `Cc1cc(C)c2cc(C(=O)NC3C4CC5CC(C4)CC3C5)[nH]c2c1` (stereo not given) showed a minimum inhibitory concentration (MIC) greater than 32 µg/mL.

As to `Cc1cc(C)c2cc(C(=O)NC3CCCC3)[nH]c2c1`, inhibition of growth (MIC) required 8 µg/mL (≈ 31.2 µM).

Regarding `CC1CCC(NC(=O)c2cc3ccccc3[nH]2)CC1` (mixture of isomers), inhibition of growth (MIC) required 16 µg/mL.

`O=C(NC1C2CC3CC(C2)CC1C3)c1cc2ccccc2[nH]1` (stereo not given) came in with an MIC of 32 µg/mL (≈ 109 µM).

For the next assay, the system named is Mycolicibacterium smegmatis. The assay is described as follows: Antimycobacterial activity against Mycobacterium smegmatis isolate MC2 155 after 8 days by resazurin microtiter based colorimetric assay. The format is functional. To be noted: str. MC2 155, 192 h.
As to `Cc1cc(C)c2cc(C(=O)NC34CC5CC(CC(C5)C3)C4)[nH]c2c1`, the MIC is 1.25 to 2.5 µg/mL (≈ 3.88 to 7.75 µM).

As to `Cc1cc(C)c2cc(C(=O)NC3C4CC5CC(C4)CC3C5)[nH]c2c1` (stereo not given), the MIC is greater than 20 µg/mL.

The molecule `Cc1cc(C)c2cc(C(=O)NC3CCCC3)[nH]c2c1` yielded an MIC of 5 µg/mL (≈ 19.5 µM).

The molecule `CC1CCC(NC(=O)c2cc3ccccc3[nH]2)CC1` (mixture of isomers) had an MIC of 12.5 µg/mL.

In turn, `O=C(NC1C2CC3CC(C2)CC1C3)c1cc2ccccc2[nH]1` (stereo not given) displayed an MIC greater than 25 µg/mL.

Another assay has as its system Mycobacterium avium. The assay is described as follows: Antimycobacterial activity against Mycobacterium avium isolate 104 after 8 days by resazurin microtiter based colorimetric assay. The format is functional. The note with it: isolate 104, 192 h. The gist of the method: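 M. avium 104 MICs were read by resazurin microtiter colorimetric assay in 96-well plates, with growth scored visually, in Mueller Hinton II medium.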
For `Cc1cc(C)c2cc(C(=O)NC34CC5CC(CC(C5)C3)C4)[nH]c2c1`, the minimal inhibitory concentration (MIC) is greater than 32 µg/mL.

In the case of `Cc1cc(C)c2cc(C(=O)NC3C4CC5CC(C4)CC3C5)[nH]c2c1` (stereo not given), the MIC was greater than 32 µg/mL.

On to `Cc1cc(C)c2cc(C(=O)NC3CCCC3)[nH]c2c1`, for which the MIC was greater than 32 µg/mL.

As to `CC1CCC(NC(=O)c2cc3ccccc3[nH]2)CC1` (mixture of isomers), the minimal inhibitory concentration (MIC) is greater than 32 µg/mL.

With `O=C(NC1C2CC3CC(C2)CC1C3)c1cc2ccccc2[nH]1` (stereo not given), the MIC was greater than 32 µg/mL.

Another assay deals with Mycobacteroides abscessus. In words: Antimycobacterial activity against Mycobacterium abscessus isolate DCI 21 after 8 days by resazurin microtiter based colorimetric assay. The assay is classed as functional. To be noted: isolate DCI 21, 192 h. In short, it runs like this:
as §1
Molecule `Cc1cc(C)c2cc(C(=O)NC34CC5CC(CC(C5)C3)C4)[nH]c2c1` gave an MIC of 32 µg/mL (≈ 99.2 µM).

`Cc1cc(C)c2cc(C(=O)NC3C4CC5CC(C4)CC3C5)[nH]c2c1` (stereo not given) registered a minimal inhibitory concentration (MIC) greater than 32 µg/mL.

On to `Cc1cc(C)c2cc(C(=O)NC3CCCC3)[nH]c2c1`, for which inhibition of growth (MIC) required 4 µg/mL (≈ 15.6 µM).

Regarding `CC1CCC(NC(=O)c2cc3ccccc3[nH]2)CC1` (mixture of isomers), the MIC was greater than 32 µg/mL.

`O=C(NC1C2CC3CC(C2)CC1C3)c1cc2ccccc2[nH]1` (stereo not given) yielded an MIC greater than 32 µg/mL.

A further assay has as its system Mycobacterium xenopi. The assay is described as follows: Antimycobacterial activity against wild type Mycobacterium xenopi isolate 4042 after 8 days by resazurin microtiter based colorimetric assay. The assay is classed as functional. The note with it: isolate 4042, 192 h. In short, it runs like this:
as §1
The molecule `Cc1cc(C)c2cc(C(=O)NC34CC5CC(CC(C5)C3)C4)[nH]c2c1` displayed an MIC greater than 32 µg/mL.

As to `Cc1cc(C)c2cc(C(=O)NC3C4CC5CC(C4)CC3C5)[nH]c2c1` (stereo not given), the MIC lay in the range of 0.5 to 1 µg/mL (≈ 1.55 to 3.1 µM).

Molecule `Cc1cc(C)c2cc(C(=O)NC3CCCC3)[nH]c2c1` displayed an MIC of 8 to 16 µg/mL (≈ 31.2 to 62.4 µM).

`CC1CCC(NC(=O)c2cc3ccccc3[nH]2)CC1` (mixture of isomers) yielded an MIC of 16 µg/mL.

Molecule `O=C(NC1C2CC3CC(C2)CC1C3)c1cc2ccccc2[nH]1` (stereo not given) showed a minimal inhibitory concentration (MIC) of 2 µg/mL (≈ 6.79 µM).
